Screening results: PubChem BioAssay, Broad Institute
MLL AF4-AF9 inh = blocks AF4 peptide binding to human AF9. AID 651704. P42568. inhibition, % at 10 µM. hit rate 0.47% among 350,000. AlphaScreen, biotin-AF4 peptide binding to FLAG-AF9;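 active means every replicate reaching a set inhibition limit, whatever the replicate mean, cut at about 25% in these data; inconclusive means mean inhibition reaches that limit but some replicates miss it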;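 further: 0% = plate neutral control median and 100% = total signal loss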
FN deposition inh = fibronectin deposition inhibition | inhibition, % at 12.6 µM | hit rate 0.086% among 350,000 | AH1F fibroblasts, Alexa488-fibronectin deposition fluorescence, overnight;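 active means mean inhibition across replicates of 30% or more, regardless of how many single replicates reach that level; inconclusive means mean under 30% yet at least half of replicates reach 30%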;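 further: positive control wells lacked labelled fibronectin entirely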
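test system = AH1F fibroblasts assembling fluorescent fibronectin matrix | quantity = 10000 AH1F cells per well | buffer or medium = DMEM plus 2% serum, read in PBS | doses = single dose, pinned | incubation = 1 h cell attachment, overnight exposure to compound and label | detection = fluorescence at 485 nm excitation, 525 nm emission | read-out basis = inhibition from reduced deposited-fibronectin fluorescence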
FGF22 binding = shifts melting point of recombinant human FGF22; hit rate 1.5% among 340,000; recombinant FGF22 thermal shift, SYPRO orange fluorescence; percent of sucrose octasulfate shift, DMSO zero; activity (Tm shift, normalised), % at 9.99 µM; Q9HCT0;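 active means mean Tm shift, scaled 0 neutral to 100 positive control, at about 1.3% or above, every replicate too, limit read from the data; inconclusive means no clear call, values can overlap the other calls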
Target sequence (Q9HCT0 whole entry, looked up): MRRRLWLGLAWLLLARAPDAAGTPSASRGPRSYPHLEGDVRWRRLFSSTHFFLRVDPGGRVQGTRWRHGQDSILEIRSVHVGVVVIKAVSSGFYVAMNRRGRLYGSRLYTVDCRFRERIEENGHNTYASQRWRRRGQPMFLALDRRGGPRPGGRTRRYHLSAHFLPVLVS
ARNT TACC3 PPI = disruptors of human ARNT/TACC3 interaction | Q9Y6A5 | hit rate 0.66% among 390,000 | inhibition, % at 9.99 µM | AlphaScreen His-ARNT PAS-B/GST-TACC3 binding, luminescence; TACC3 fragment carries E629A point mutation;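 active means mean inhibition of replicates at least 50% and at least half of replicates each reaching 50%; inconclusive means half or more replicates reach 50% but mean below 50%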;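 further: 0% = complete ARNT plus TACC3 wells and 100% = ARNT alone without TACC3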
PDI inh = blocks human protein disulfide isomerase activity | P07237 | PDI insulin aggregation turbidity, A650, 90 min | inhibition, % at 10 µM | hit rate 0.052% among 350,000;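 active means mean inhibition across replicates of 30% or more, whatever share of single replicates reach that level; inconclusive means mean inhibition below 30% while every single replicate reaches 30%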
ERp5 inh = inhibitors of human ERp5; ERp5 insulin aggregation, absorbance 650 nm, 90 min; AID 651711; inhibition, % at 9.99 µM; hit rate 0.05% among 350,000; Q15084;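 active means mean replicate inhibition above about 25%, with every replicate also reaching it, limit read from the data, passing the limit was not always enough; inconclusive means only one of those two criteria met; inactive means neither criterion met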
Target sequence (Q15084 whole entry, looked up): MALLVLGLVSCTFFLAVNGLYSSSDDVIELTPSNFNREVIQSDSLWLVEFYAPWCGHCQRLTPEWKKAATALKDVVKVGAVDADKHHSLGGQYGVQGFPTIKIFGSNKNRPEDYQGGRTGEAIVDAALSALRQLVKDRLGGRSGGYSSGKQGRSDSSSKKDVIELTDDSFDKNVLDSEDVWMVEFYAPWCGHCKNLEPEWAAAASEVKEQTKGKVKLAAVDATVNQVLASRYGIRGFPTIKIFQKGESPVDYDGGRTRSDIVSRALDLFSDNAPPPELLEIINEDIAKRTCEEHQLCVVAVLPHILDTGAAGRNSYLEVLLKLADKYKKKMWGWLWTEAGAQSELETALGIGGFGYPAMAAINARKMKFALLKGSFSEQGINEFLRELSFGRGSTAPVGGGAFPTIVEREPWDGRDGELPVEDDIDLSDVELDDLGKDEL
An asterisk follows results filed as active; ? = inconclusive; . = no result shown; + = active, no number. Rows were chosen to be rich in hits. Some 2.1% of all compounds tested hit in one or more screens of this group.

SMILES	MLL AF4-AF9 inh	FN deposition inh	FGF22 binding	ARNT TACC3 PPI	PDI inh	ERp5 inh
CC1(C(=O)OCC(=O)Nc2nnc(-c3ccccc3)o2)CC1(Cl)Cl (stereo not given)	0	4	0	49*	6	-3
O=C(CN1CCC(NC(=O)c2cccc(F)c2)CC1)NCc1cccs1	1	-4	0	4	-12	-1
C[C@@H]1CN([C@H](C)CO)C(=O)c2cc(C#CC3(O)CCCC3)cnc2O[C@H]1CN(C)Cc1ccccc1	0	.	0	5	.	-8
C[C@H](CO)N1C[C@H](C)[C@@H](CN(C)C(=O)c2ccncc2)Oc2cc(-c3cccc(C#N)c3)ccc2S1(=O)=O	-8	.	0	-6	.	8
C[C@@H]1CCCCO[C@H](CN(C)C(=O)Nc2ccc(F)cc2)[C@@H](C)CN([C@@H](C)CO)C(=O)c2cc(NC(=O)NC3CCCCC3)ccc2O1	-1	.	0	5	.	5
COc1ccccc1CN(C)C(=O)c1cnc(C)cn1	1	7	0	-27	2	3
COc1ccc(CCNc2nc(-c3ccncc3)cs2)cc1OC	2	7	0	4	6	0
COc1ccc(CC(=O)NNC(=O)c2ccccn2)cc1	-7	-9	0	48*	-1	4
COc1ccccc1-c1ccc([C@@H]2[C@H](CO)N(C(=O)C3CC3)C23CN(C(C)=O)C3)cc1	1	.	0	.	.	7
COc1ccc(Cc2nnc(N/N=C/c3ccc(Br)cc3)[nH]c2=O)cc1OC	0	3	0	2	1	0
Cc1noc(C)c1S(=O)(=O)N(C)C[C@H]1OCCCC[C@H](C)Oc2ccc(NC(=O)Nc3ccccc3)cc2C(=O)N([C@H](C)CO)C[C@H]1C	3	1	0	4	.	-4
COc1ccc(NC(=O)Nc2ccc3c(c2)CC(=O)N([C@H](C)CO)C[C@@H](C)[C@@H](CN(C)Cc2ccc(Cl)c(Cl)c2)O3)cc1	.	.	0	.	.	.
O=C1C=C(Nc2cccnc2)c2ccccc2C1=O	-1	-2	0	35*	6	-2
COc1ccc2c3c(n(C)c2c1)[C@H](CO)NCC31CCN(Cc2ccc(Cl)cc2)CC1	44*	.	0	.	.	.
COc1ccc(/C=N/Nc2ccccn2)cc1O	0	16	-1	26*	6	11
O=C(NCc1ccccn1)C(=O)N/N=C/c1ccccc1O	-67	-1	0	64*	6	1
Cc1ccc(/C=N\NC(=O)COc2ccc(C)cc2[N+](=O)[O-])cc1	-10	7	43*	-3	-1	-1
Cc1cnc(C(=O)NCc2ccc(Cl)cc2Cl)cn1	-2	.	43*	-32	-8	-4
COc1ccc(NC(=O)N(C)C[C@H]2OCCCC[C@H](C)Oc3ccc(NC(=O)CCC(F)(F)F)cc3C(=O)N([C@H](C)CO)C[C@@H]2C)cc1	1	.	0	-1	.	-4
O=C(c1cccc(F)c1)N1C[C@H]2[C@@H](c3ccccc31)[C@H](CO)N2C(=O)c1ccccn1	-4	.	0	3	.	2
COc1ccc(C(=O)NNC(=S)NC(=O)c2cccc([N+](=O)[O-])c2)cc1	-4	-8	0	2	3	1
COc1ccc(S(=O)(=O)NCCc2ccc(F)cc2)cc1	.	3	.	-9	-1	.
O=C(NCCCN1CCOCC1)c1ccc(CS(=O)(=O)Cc2ccccc2Cl)o1	.	.	.	+	2	.
CCOC(=O)c1c(C)oc2c1c(C=NCc1ccccn1)c(O)c1ccccc12	13	13	.	48*	0	-2
CC(C)N(C(=O)COC(=O)c1ccc(Cl)s1)c1ccccc1	-13	-2	0	1	-4	1
SMILES	MLL AF4-AF9 inh	FN deposition inh	FGF22 binding	ARNT TACC3 PPI	PDI inh	ERp5 inh
O=C(CN(c1ccc2c(c1)OCCO2)S(=O)(=O)c1ccccc1)N1CCN(Cc2ccccc2)CC1	0	2	43*	-8	14	5
Cc1noc(C)c1S(=O)(=O)Nc1ccc2c(c1)CC(=O)N([C@@H](C)CO)C[C@@H](C)[C@H](CN(C)Cc1ccc(Cl)c(Cl)c1)O2	2	7	0	37	.	9
Cn1c(=O)c2c(nc(Sc3ncnn3CC(=O)NC(C)(C)C)n2C)n(C)c1=O	-1	.	43*	-7	10	4
Cc1nc(Cc2nnc(SCC(=O)N3c4ccccc4NC(=O)C3(C)C)o2)cs1	-4	6	43*	.	-3	-1
C[C@@H]1CN([C@@H](C)CO)C(=O)c2cc(NS(=O)(=O)c3cn(C)cn3)ccc2O[C@@H](C)CCCCO[C@H]1CN(C)Cc1ccc(C(F)(F)F)cc1	1	.	0	4	.	2
COc1ccc(CC(N)c2csc(NC(=O)Nc3cc(OC)ccc3OC)n2)cc1 (stereo not given)	31*	-8	0	.	13	5
C[C@@H](NC(=O)C[C@@H]1C[C@H]2c3cc(NC(=O)CC4CC4)ccc3O[C@H]2[C@@H](CO)O1)c1ccccc1	1	5	0	-4	.	5
Cc1ccc(C(=O)N2CCN(C(=O)c3ccc(C)cc3)C2)cc1	0	-3	43*	2	4	9
Cc1cccc(-c2ccc3[nH]c4c(c3c2)CCN2C[C@H]3[C@H](C)ON(C)[C@H]3C[C@@H]42)c1	39*	.	0	.	2	10
CCC(=O)Nc1ccc2c(c1)OC[C@H](C)N(Cc1cccnc1)C[C@@H](C)[C@H](OC)CN(C)C2=O	-9	-14	0	.	.	-1
Cc1sc2nc(SCC(=O)O)[nH]c(=O)c2c1C	-1	7	43*	-3	2	0
COc1ccc(C(C(=O)NC(C)(C)C)N(CCO)C(=O)CCC(=O)Nc2cc(C)on2)cc1 (stereo not given)	0	8	43*	1	7	6
CCC(=O)Nc1ccc(C(=O)Nc2ccc(Br)cc2F)cc1	-1	4	43*	2	13	-1
COc1ccccc1/C=N/NC(=O)c1sc(C)nc1C	2	-1	0	-12	14	-1
Cc1c(C(=O)N(Cc2ccc(N(C)C)cc2)C2CCS(=O)(=O)C2)oc2ccccc12 (stereo not given)	61*	-10	0	0	7	3
Cn1c(N)c(C(=O)COC(=O)/C=C/c2ccc(Cl)cc2Cl)c(=O)n(C)c1=O	-3	-8	44*	.	-46	6
Cc1cc(C)n(S(=O)(=O)c2ccc(F)cc2)n1	-1	-6	0	-7	-4	1
COc1cccc(/C=N/NC(=O)c2ccccc2)c1OS(=O)(=O)c1ccccc1	4	5	44*	8	-1	2
CCOc1ccccc1NC1=C(Cl)C(=O)N(Cc2ccccc2)C1=O	.	.	.	12	10	.
C[C@@H]1CN([C@H](C)CO)C(=O)Cc2cc(NC(=O)CCN3CCOCC3)ccc2O[C@H]1CN(C)C(=O)Nc1ccc2c(c1)OCO2	1	.	0	46*	.	5
O=C1C(NS(=O)(=O)c2ccccc2)=C(N2CCN(c3ccc(F)cc3)CC2)C(=O)c2ccccc21	64*	4	0	9	-4	9
C[C@@H]1CCCCO[C@@H](CN(C)C(=O)Nc2ccccc2)[C@H](C)CN([C@@H](C)CO)C(=O)c2cc(NC(=O)CCC(F)(F)F)ccc2O1	-3	-1	-1	0	.	1
C[C@@H]1CCCCO[C@H](CN(C)CC2CC2)[C@H](C)CN([C@@H](C)CO)C(=O)c2cc(NC(=O)Nc3ccc4c(c3)OCO4)ccc2O1	34*	0	0	18	.	0
CCNC(=O)C[C@H]1CC[C@H]2[C@@H](COc3ccc(NC(=O)Nc4cccc(OC)c4)cc3C(=O)N2C)O1	.	-3	0	5	.	.
